Reference: article PMC9290342 (Clinical Pharmacology in Drug Development, 2021)
Read-outs that look alike come from different tables or passages of the source.

Legend:
[1] = assay type: in vivo, human; settings: for tmax, total methylprednisolone: median (minimum‐maximum)
Summary of the method: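 Oral methylprednisolone tablets were given to healthy in-clinic volunteers, with serial whole-blood sampling over 24 h after dosing on study days 1 and 4. Plasma total methylprednisolone was quantified by validated LC–MS/MS. The PK population comprised subjects with at least 4 consecutive quantifiable concentrations. Parameters were summarized descriptively.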

[2] = Plasma pharmacokinetics of free methylprednisolone after oral methylprednisolone; assay type: in vivo, human; settings: oral 32 mg daily; for tmax, free methylprednisolone: median (minimum‐maximum)
[3] = system: steroidogenic concentration (CSG = 5 × ConcMPD + ConcCortisol); experiment: Steroidogenic exposure; assay type: in vivo, human; settings: oral methylprednisolone 32 mg daily
Summary of the method: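 After oral methylprednisolone on days 1 and 4, plasma total and free methylprednisolone were measured over 24 h by LC–MS/MS, alongside serum total and plasma free cortisol. Steroidogenic concentration was CSG = 5 × methylprednisolone concentration + cortisol concentration. AUEC24SG was derived noncompartmentally from actual sampling times, in subjects belonging to both the PK and PD populations.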

[4] = Safety: adverse events, examinations, laboratory tests; assay type: in vivo, human; settings: n = 16 subjects per study drug group
Summary of the method: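 The safety population comprised every subject given ≥1 dose. Assessments throughout the study covered AEs, TEAEs (events after the first dose through study completion), serious TEAEs, physical examinations, vital signs, 12‑lead ECGs and clinical laboratory tests. Results were summarized descriptively.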

[5] = every 1 mg of methylprednisolone is equivalent to 5 mg of cortisol; cited from earlier work
[6] = oral 32 mg daily, plasma, day 1, mean (SD), n = 16
[7] = oral 32 mg daily, plasma, day 4, mean (SD), n = 14
[8] = plasma, day 1, mean (SD), n = 16

Structure (SMILES): C[C@H]1C[C@@H]2[C@H]([C@@H](O)C[C@@]3(C)[C@H]2CC[C@]3(O)C(=O)CO)[C@@]2(C)C=CC(=O)C=C12 [Methylprednisolone, methylprednisolone]
- RAUC0‐24 (accumulation ratio), total methylprednisolone ([1]; oral 32 mg daily, AUC0-24 on day 4 divided by AUC0-24 on day 1, mean): 0.9
- time of mean peak plasma total methylprednisolone concentration (mean profile) ([1]; oral 32 mg daily, after oral dosing): around 2 hours
- AUC0‐inf, total methylprednisolone [1, 6]: n = 16 1030 (380) ng • h/mL
- AUC0‐last, total methylprednisolone [1, 6]: n = 16 1020 (381) ng • h/mL
- t½, total methylprednisolone [1, 6]: n = 16 2.2 (0.6) h
- t½, total methylprednisolone ([1]; oral 32 mg daily, plasma, day 1, mean (SD), n = 16, listed as methylprednisolone): 2.2 h
- tmax, total methylprednisolone ([1]; oral 32 mg daily, plasma, day 1, n = 16): n = 16 2.0 (2.0‐4.0) h
- AUC0‐last, total methylprednisolone [1, 7]: n = 14 919 (297) ng • h/mL
- t½, total methylprednisolone [1, 7]: n = 14 2.4 (0.7) h
- t½, total methylprednisolone ([1]; oral 32 mg daily, plasma, day 4, mean (SD), n = 14, listed as methylprednisolone): 2.4 h
- tmax, total methylprednisolone ([1]; oral 32 mg daily, plasma, day 4, n = 14): n = 14 2.0 (1.0‐4.0) h
- Cmax, total methylprednisolone ([1]; oral methylprednisolone 32 mg daily, plasma, LC-MS/MS, day 4, mean (SD), n = 14): n = 14 188.0 (40.0) ng/mL
- time of mean peak plasma free methylprednisolone concentration (mean profile) ([2]; after oral dosing): 2 h
- Cmax, free methylprednisolone ([2]; plasma, LC-MS/MS, day 4, mean (SD), n = 15): n = 15 21.9 (5.4) ng/mL
- AUC0‐inf, free methylprednisolone [2, 8]: n = 16 106 (36) ng • h/mL
- AUC0‐last, free methylprednisolone [2, 8]: n = 16 104.0 (35.2) ng • h/mL
- t½, free methylprednisolone [2, 8]: n = 16 1.9 (0.5) h
- t½, free methylprednisolone ([2]; plasma, day 1, mean (SD), n = 16, listed as methylprednisolone): 1.9 h
- tmax, free methylprednisolone ([2]; plasma, day 1, n = 16): n = 16 2.0 (1.0‐4.0) h
- t½, free methylprednisolone ([2]; plasma, day 4, mean (SD), n = 13): n = 13 2.0 (0.5) h
- t½, free methylprednisolone ([2]; plasma, day 4, mean (SD), n = 13, listed as methylprednisolone): 2.0 h
- AUC0‐last, free methylprednisolone ([2]; plasma, day 4, mean (SD), n = 15): n = 15 89.5 (27.3) ng • h/mL
- tmax, free methylprednisolone ([2]; plasma, day 4, n = 15): n = 15 2.0 (1.0‐4.0) h
- plasma total AUEC24SG ([3]; day 1, mean (SD 1770.0)): 6480.0 ng·h/mL
- plasma free AUEC24SG ([3]; day 4, mean (SD 136.0)): 492.0 ng·h/mL
- plasma total AUEC24SG ([3]; day 4, mean (SD 1330.0)): 5440.0 ng·h/mL
- Any TESAE [4]: 0 n (%)
- Subjects with any TEAE [4]: 10 (62.5) n (%)
- TEAE: Contusion [4]: 1 (6.3) n (%)
- TEAE: Dysuria [4]: 0 n (%)
- TEAE: Headache [4]: 2 (12.5) n (%)
- TEAE: Heart palpitations [4]: 2 (12.5) n (%)
- TEAE: Injection site reaction [4]: 0 n (%)
- TEAE: Insomnia [4]: 0 n (%)
- TEAE: Somnolence [4]: 0 n (%)
- TESAE: Pulmonary embolism [4]: 0 n (%)
- AEs ([4]; number of adverse events): 17 n
- potency relative to cortisol (times more potent) [5]: 5 times
